IC50 and inhibition data for 23 molecules are collected here from PubChem BioAssay AID602216 (Southern Research Specialized Biocontainment Screening …, 2012).

Each structure is given as a SMILES string. Results filed as inconclusive are left out. Active and inactive are the calls of the source.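 The calls were made as follows: active = inhibition of 30% or more at any tested concentration; inactive = the rest, inconclusive results apart.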

One assay concerns the target M17 leucyl aminopeptidase (Plasmodium falciparum 3D7). Description: PfM17LAP leucine aminopeptidase inhibitors, dose response, biochemical, QFRET, set 2 (AID 602216). The following applies: recombinant PfM17LAP, H-Leu-NHMec fluorogenic cleavage. Put shortly:
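material = purified recombinant Plasmodium falciparum M17 leucine aminopeptidase (rPFM17LAP) | medium = pH 7.5 buffer containing CoCl2 | reagent = 0.1 mM H-Leu-NHMec as fluorogenic peptide substrate | times = 90 min reaction | technique = Substrate-cleavage fluorescence | read-out = IC50 from four-parameter logistic fit, limits fixed 0–100% inhibition | benchmarks = full reaction and no-enzyme wells | repeats = triplicate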
As to `COc1ccc(CC(=O)NO)cc1`, the IC50 was 540 nM.
The same measure, in the same setting: then `O=C(NO)c1cccc2ccccc12`, with 9080 nM.
On the same count and under the same terms, then `CC(C)COc1ccc(CC(=O)NO)cc1`, with 950 nM; and `CN(O)C(=O)Cc1ccc(OCc2ccccc2)cc1`, with 20600 nM; and `O=C(Cc1ccc(Oc2ccccc2)cc1)NO`, with 410 nM.
On the same count and under the same terms, the value for `CCCCOc1ccc(C(=O)NO)cc1` was 3300 nM; that for `CCOc1ccc(CC(=O)NO)cc1` was 740 nM; that for `CCCCOc1ccc(CCC(=O)NO)cc1` was 2300 nM.
Take `CCCCOc1ccc(CC(=O)N(C)O)cc1`: the IC50 is 18000 nM.
The same measure, in the same setting: the value for `COc1ccc(CCCC(=O)NO)cc1` was 2850 nM.
Consider `CCCCOc1ccc(CNc2c(N(C)O)c(=O)c2=O)cc1`, for which the IC50 is 33200 nM.
Still for that read-out and setting: then `Cc1ccc(CC(=O)NO)cc1`, with 980 nM; and `CCCCc1ccc(CC(=O)NO)cc1`, with 380 nM; and `CCCCCCCCCC(=O)NO`, with 1920 nM.
Still for that read-out and setting: then `O=C(Cc1ccc2c(c1)CCCC2)NO`, with 180 nM.
For the molecule `O=C(Cc1ccc(OCc2ccccc2)cc1)NO`, the IC50 was 630 nM.
Same read-out and setting: the value for `CC(C)(C(=O)NO)c1ccccc1` was 60300 nM.
Still for that read-out and setting: then `CCCCOc1ccc(CC(=O)NO)cc1`, with 410 nM.

The assay is the same for the next values; noted with them: recombinant PfM17LAP, H-Leu-NHMec fluorogenic cleavage; at 1.56 µM (top of the series).
Consider `COC(=O)Cc1ccc(OCCN(C)C)cc1`, for which the inhibition result is “inactive”.

The same assay, now with this note: recombinant PfM17LAP, H-Leu-NHMec fluorogenic cleavage; at 100 µM (top of the series).
With `CCC(C)Oc1ccc(CC(=O)OC)cc1` (stereo not drawn), the inhibition entry was “inactive”.
On the same count and under the same terms, the value for `CCCCOc1ccc(CC(=O)O)cc1` was “inactive”; that for `CCCOc1ccc(CC(=O)OC)cc1` was “inactive”.
The same measure, in the same setting: the value for `COC(=O)Cc1ccc(OCC(C)C)cc1` was “inactive”.

In general, IC50 refers to the concentration that gives 50% inhibition.
